Active and inactive are the calls of the source. The calls are words filed in the database; no cut-off is given here.
What was measured:
[1] = system: Mus musculus; test: Antiinflammatory activity against carrageenan-induced paw edema in Swiss albino mouse assessed as swelling thickness at 100 mg/kg, po after 90 mins; assay type: functional
Procedure, shortened: (§1)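 Oral dosing in 0.5% CMC; vehicle to controls. Then carrageenan (0.5 mg/25 ll, freshly suspended in 154 mM saline) injected into the right hind paw subplantar tissue; saline into the left paw. Right-left footpad thickness difference measured by dial gauge calliper every 90 min over 6 h. Inhibition % is relative to vehicle control. n = 6; mean ± SEM.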

[2] = system: Mus musculus; test: Antiinflammatory activity against carrageenan-induced paw edema in Swiss albino mouse assessed as swelling thickness at 100 mg/kg, po after 180 mins; assay type: functional; procedure, shortened: as §1
[3] = system: Mus musculus; test: Antiinflammatory activity against carrageenan-induced paw edema in Swiss albino mouse assessed as swelling thickness at 100 mg/kg, po after 270 mins; assay type: functional; procedure, shortened: as §1
[4] = system: Mus musculus; test: Antiinflammatory activity against carrageenan-induced paw edema in Swiss albino mouse assessed as swelling thickness at 100 mg/kg, po after 360 mins; assay type: functional; procedure, shortened: as §1
[5] = system: Mus musculus; test: Inhibition of carrageenan-induced paw edema in Swiss albino mouse at 100 mg/kg, po after 90 mins relative to control; assay type: functional; conditions: 1.5 h; procedure, shortened: as §1
[6] = system: Mus musculus; test: Inhibition of carrageenan-induced paw edema in Swiss albino mouse at 100 mg/kg, po after 180 mins relative to control; assay type: functional; conditions: 3 h; procedure, shortened: as §1
[7] = system: Mus musculus; test: Inhibition of carrageenan-induced paw edema in Swiss albino mouse at 100 mg/kg, po after 270 mins relative to control; assay type: functional; conditions: 4.5 h; procedure, shortened: as §1
[8] = system: Mus musculus; test: Inhibition of carrageenan-induced paw edema in Swiss albino mouse at 100 mg/kg, po after 360 mins relative to control; assay type: functional; conditions: 6 h; procedure, shortened: as §1
[9] = system: Mus musculus; test: Analgesic activity against p-benzoquinone-induced abdominal constriction in Swiss albino mouse assessed as number of writhings at 25 mg/kg, po; assay type: functional, Abdomen
Procedure, shortened: (§2)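 Test samples given orally in 0.5% CMC; vehicle to controls. 60 min later, 2.5% (v/v) p-benzoquinone in distilled water, 0.1 ml/10 g, given i.p. Mice housed singly; writhes counted for 15 min starting 5 min after injection. Activity is % change from vehicle controls. n = 6; mean ± SEM.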

[10] = system: Mus musculus; test: Analgesic activity against p-benzoquinone-induced abdominal constriction in Swiss albino mouse assessed as number of writhings at 50 mg/kg, po; assay type: functional, Abdomen; procedure, shortened: as §2
[11] = system: Mus musculus; test: Analgesic activity against p-benzoquinone-induced abdominal constriction in Swiss albino mouse assessed as number of writhings at 100 mg/kg, po; assay type: functional, Abdomen; procedure, shortened: as §2
[12] = system: Mus musculus; test: Analgesic activity against p-benzoquinone-induced abdominal constriction in Swiss albino mouse assessed as number of writhings at 200 mg/kg, po; assay type: functional, Abdomen; procedure, shortened: as §2
[13] = system: Mus musculus; test: Inhibition of p-benzoquinone-induced writhing in Swiss albino mouse at 25 mg/kg, po relative to control; assay type: functional
Procedure, shortened: (§3)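 Mice, n = 6 per group, dosed orally with a suspension in 0.5% sodium CMC. 60 min later, 0.1 ml/10 g of 2.5% […] p-benzoquinone in distilled water given ip. Abdominal writhes counted per animal for 15 min, starting 5 min after injection. Expressed as % change in mean writhing count versus vehicle controls.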

[14] = system: Mus musculus; test: Inhibition of p-benzoquinone-induced writhing in Swiss albino mouse at 50 mg/kg, po relative to control; assay type: functional; procedure, shortened: as §3
[15] = system: Mus musculus; test: Inhibition of p-benzoquinone-induced writhing in Swiss albino mouse at 100 mg/kg, po relative to control; assay type: functional; procedure, shortened: as §3
[16] = system: Mus musculus; test: Inhibition of p-benzoquinone-induced writhing in Swiss albino mouse at 200 mg/kg, po relative to control; assay type: functional; procedure, shortened: as §3
[17] = system: Mus musculus; test: Gastric-ulcerogenic effect in Swiss albino mouse assessed as lesions at 25 mg/kg, po; assay type: functional, organism-based; parameters: dose 25 mg/kg
Procedure, shortened: (§4)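 Mice killed under deep ether anesthesia 3 h after the writhing test; the oral dose in 0.5% CMC was the one used in that test. Stomachs removed, opened along the great curvature and examined under a dissecting microscope for lesions or bleeding. Reported as ratio of ulceration; n = 6.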

[18] = system: Mus musculus; test: Gastric-ulcerogenic effect in Swiss albino mouse assessed as lesions at 50 mg/kg, po; assay type: functional, organism-based; parameters: dose 50 mg/kg; procedure, shortened: as §4
[19] = system: Mus musculus; test: Gastric-ulcerogenic effect in Swiss albino mouse assessed as lesions at 100 mg/kg, po; assay type: functional, organism-based; parameters: dose 100 mg/kg; procedure, shortened: as §4
[20] = system: Mus musculus; test: Antiinflammatory activity against carrageenan-induced paw edema in Swiss albino mouse assessed as swelling thickness at 25 mg/kg, po after 90 mins; assay type: functional; procedure, shortened: as §1
[21] = system: Mus musculus; test: Antiinflammatory activity against carrageenan-induced paw edema in Swiss albino mouse assessed as swelling thickness at 25 mg/kg, po after 180 mins; assay type: functional; procedure, shortened: as §1
[22] = system: Mus musculus; test: Antiinflammatory activity against carrageenan-induced paw edema in Swiss albino mouse assessed as swelling thickness at 25 mg/kg, po after 270 mins; assay type: functional; procedure, shortened: as §1
[23] = system: Mus musculus; test: Antiinflammatory activity against carrageenan-induced paw edema in Swiss albino mouse assessed as swelling thickness at 25 mg/kg, po after 360 mins; assay type: functional; procedure, shortened: as §1
[24] = system: Mus musculus; test: Antiinflammatory activity against carrageenan-induced paw edema in Swiss albino mouse assessed as swelling thickness at 50 mg/kg, po after 180 mins; assay type: functional; procedure, shortened: as §1
[25] = system: Mus musculus; test: Antiinflammatory activity against carrageenan-induced paw edema in Swiss albino mouse assessed as swelling thickness at 50 mg/kg, po after 270 mins; assay type: functional; procedure, shortened: as §1
[26] = system: Mus musculus; test: Antiinflammatory activity against carrageenan-induced paw edema in Swiss albino mouse assessed as swelling thickness at 50 mg/kg, po after 360 mins; assay type: functional; procedure, shortened: as §1
[27] = system: Mus musculus; test: Antiinflammatory activity against carrageenan-induced paw edema in Swiss albino mouse assessed as swelling thickness at 200 mg/kg, po after 90 mins; assay type: functional; procedure, shortened: as §1
[28] = system: Mus musculus; test: Antiinflammatory activity against carrageenan-induced paw edema in Swiss albino mouse assessed as swelling thickness at 200 mg/kg, po after 180 mins; assay type: functional; procedure, shortened: as §1
[29] = system: Mus musculus; test: Antiinflammatory activity against carrageenan-induced paw edema in Swiss albino mouse assessed as swelling thickness at 200 mg/kg, po after 270 mins; assay type: functional; procedure, shortened: as §1
[30] = system: Mus musculus; test: Antiinflammatory activity against carrageenan-induced paw edema in Swiss albino mouse assessed as swelling thickness at 200 mg/kg, po after 360 mins; assay type: functional; procedure, shortened: as §1
[31] = system: Mus musculus; test: Inhibition of carrageenan-induced paw edema in Swiss albino mouse at 50 mg/kg, po after 90 mins relative to control; assay type: functional; conditions: 1.5 h
Procedure, shortened: (§5)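 Mice, n = 6 per group. Test agent given orally as a suspension in 0.5% sodium CMC in distilled water; controls received vehicle only. Afterwards, 0.5 mg/25 ll carrageenan in saline (154 mM NaCl) injected subplantar into the right hind paw, saline into the left. Right-minus-left footpad thickness measured by dial gauge caliper every 90 min for 6 h. Inhibition is relative to vehicle-control group means.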

[32] = system: Mus musculus; test: Inhibition of carrageenan-induced paw edema in Swiss albino mouse at 50 mg/kg, po after 180 mins relative to control; assay type: functional; conditions: 3 h; procedure, shortened: as §1
[33] = system: Mus musculus; test: Inhibition of carrageenan-induced paw edema in Swiss albino mouse at 50 mg/kg, po after 270 mins relative to control; assay type: functional; conditions: 4.5 h; procedure, shortened: as §5
[34] = system: Mus musculus; test: Inhibition of carrageenan-induced paw edema in Swiss albino mouse at 50 mg/kg, po after 360 mins relative to control; assay type: functional; conditions: 6 h; procedure, shortened: as §5
[35] = system: Mus musculus; test: Acute toxicity in Swiss albino mouse assessed as lethal effect at 25 mg/kg/day, po after 72 hrs; assay type: organism-based; parameters: route oral; conditions: in vivo
Procedure, shortened: (§6)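 Oral single dose suspended in 0.5% carboxymethylcellulose, given after a 24 h fast; food and water returned 1 h after dosing. Vehicle-only controls. Mice observed at 1 h, then once daily for 72 h, for toxic signs and mortality.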

[36] = system: Mus musculus; test: Acute toxicity in Swiss albino mouse assessed as lethal effect at 50 mg/kg/day, po after 72 hrs; assay type: organism-based; parameters: route oral; conditions: in vivo; procedure, shortened: as §6
[37] = system: Mus musculus; test: Acute toxicity in Swiss albino mouse assessed as lethal effect at 100 mg/kg/day, po after 72 hrs; assay type: organism-based; parameters: route oral; conditions: in vivo; procedure, shortened: as §6
[38] = system: Mus musculus; test: Acute toxicity in Swiss albino mouse assessed as lethal effect at 200 mg/kg/day, po after 72 hrs; assay type: organism-based; parameters: route oral; conditions: in vivo; procedure, shortened: as §6
[39] = system: Mus musculus; test: Antiinflammatory activity against carrageenan-induced paw edema in Swiss albino mouse assessed as swelling thickness at 50 mg/kg, po after 90 mins; assay type: functional; procedure, shortened: as §1

Structure (SMILES): CS(=O)(=O)c1nc(-c2ccc(Cl)cc2)n[nH]1
- Activity [1]: 37.5 10^-2mm
- Activity [2]: 42.8 10^-2mm
- Activity [3]: 46.2 10^-2mm
- Activity [4]: 51.2 10^-2mm
- inhibition in vivo at 100 mg/kg [5]: 16.3%
- inhibition in vivo at 100 mg/kg [6]: 16.9%
- inhibition in vivo at 100 mg/kg [7]: 21.4%
- inhibition in vivo at 100 mg/kg [8]: 25.6%
- Activity [9]: 42.8
- Activity [10]: 29.4
- Activity [11]: 31
- Activity [12]: 46.8
- inhibition in vivo at 25 mg/kg [13]: 16.7%
- inhibition in vivo at 50 mg/kg [14]: 42.8%
- inhibition in vivo at 100 mg/kg [15]: 34.5%
- inhibition in vivo at 200 mg/kg [16]: 8.9%
- Activity [17]: Active
- Activity [18]: Active
- Activity [19]: Active
- Activity [20]: 55.2 10^-2mm
- Activity [21]: 62.8 10^-2mm
- Activity [22]: 69.5 10^-2mm
- Activity [23]: 75.4 10^-2mm
- Activity [24]: 46.2 10^-2mm
- Activity [25]: 47.9 10^-2mm
- Activity [26]: 50.2 10^-2mm
- Activity [27]: 59.4 10^-2mm
- Activity [28]: 65.8 10^-2mm
- Activity [29]: 69.4 10^-2mm
- Activity [30]: 76.1 10^-2mm
- inhibition in vivo at 50 mg/kg [31]: 18%
- inhibition in vivo at 50 mg/kg [32]: 22.2%
- inhibition in vivo at 50 mg/kg [33]: 26.1%
- inhibition in vivo at 50 mg/kg [34]: 30.3%
- Activity [35]: Non-toxic
- Activity [36]: Non-toxic
- Activity [37]: Non-toxic
- Activity [38]: Non-toxic
- Activity [39]: 43.6 10^-2mm

Reference: ChEMBL document CHEMBL1142894, “Preparation of 5-aryl-3-alkylthio-l,2,4-triazoles and corresponding sulfones with antiinflammatory-analgesic activity” (Bioorg Med Chem, 2007)
